Test results published in ChEMBL document CHEMBL1649480, “Farnesol-induced apoptosis in Candida albicans” (2009).
Calls of active or inactive are those of the source. The calls are words filed in the database; no cut-off is given here.

How the values were obtained:
Candida albicans [1] = test: Upregulation of Pyruvate decarboxylase expression in Candida albicans SC5314 at 40 uM after 24 hrs by MALDI-TOF MS; format: functional, organism-based
Method in brief: (§1)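 SC5314 grown overnight at 30°C, 120 rpm, in yeast nitrogen base (pH 7.0) with 50 mM glucose. Cells were washed in PBS and adjusted to OD600 0.1, then treated 24 h with farnesol from a methanol dilution; controls received methanol. Proteomes of treated and untreated cells were compared by 2-D SDS-PAGE and MALDI-TOF MS, with ProFound searches of the NCBI nonredundant database. Spots changed at least 1.5-fold in three independent experiments were counted.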

Candida albicans [2] = test: Upregulation of Alanine/arginine aminopeptidase expression in Candida albicans SC5314 at 40 uM after 24 hrs by MALDI-TOF MS; format: functional, organism-based
Method in brief: (§2)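 Overnight YNB-glucose SC5314 culture, PBS-washed, adjusted to OD600 0.1 and treated 24 h with 40 or 200 μM farnesol (methanol in controls). Proteomes were compared with untreated cells by 2D SDS-PAGE and MALDI-TOF MS, searched against NCBI nonredundant database. Spots were counted as changed at ≥1.5-fold in three independent experiments.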

Candida albicans [3] = test: Upregulation of Phosphoglycerate mutase expression in Candida albicans SC5314 at 200 uM after 24 hrs by MALDI-TOF MS; format: functional, organism-based; method in brief: as §1
Candida albicans [4] = test: Downregulation of Glyceraldehyde-3-phosphate dehydrogenase expression in Candida albicans SC5314 at 200 uM after 24 hrs by MALDI-TOF MS; format: functional, organism-based; method in brief: as §2
Candida albicans [5] = test: Downregulation of Phosphoglycerate mutase expression in Candida albicans SC5314 at 40 uM after 24 hrs by MALDI-TOF MS; format: functional, organism-based; method in brief: as §2
Candida albicans [6] = test: Downregulation of Enolase expression in Candida albicans SC5314 at 40 uM after 24 hrs by MALDI-TOF MS; format: functional, organism-based; method in brief: as §2
Candida albicans [7] = test: Induction of apoptosis in Candida albicans SC5314 assessed as activation of caspase activity at 40 uM after 3 hrs by Fluorescence analysis; format: functional
Method in brief: (§3)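 Active caspases in farnesol-exposed cells (40, 100, 200 μM; methanol control, H2O2 positive control) were detected with a FLICA kit per manufacturer. Cells were examined by confocal microscopy, with green-fluorescing cells counted as caspase-positive and unstained cells as nonapoptotic. Percentage of positive cells was recorded.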

Candida albicans [8] = test: Induction of apoptosis in Candida albicans SC5314 assessed as mitochondrial degradation at 200 uM after 3 hrs by Fluorescence analysis; format: functional
Method in brief: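 Farnesol-exposed SC5314 (40, 100, 200 μM; methanol control, H2O2 positive control) stained with a MitoPT mitochondrial permeability transition dye per kit instructions. Cells imaged by confocal microscopy: red mitochondrial aggregates in healthy cells, dispersed green signal in apoptotic cells. Percentage of cells with degradation was recorded.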

Candida albicans [9] = test: Upregulation of Aldose reductase expression in Candida albicans SC5314 at 200 uM after 24 hrs by MALDI-TOF MS; format: functional, organism-based; method in brief: as §2
Candida albicans [10] = test: Downregulation of Riboflavin synthase expression in Candida albicans SC5314 at 40 uM after 24 hrs by MALDI-TOF MS; format: functional, organism-based; method in brief: as §2
Candida albicans [11] = test: Downregulation of GRE3 expression in Candida albicans SC5314 at 40 uM after 24 hrs by MALDI-TOF MS; format: functional, organism-based; method in brief: as §2
Candida albicans [12] = test: Upregulation of Heat shock protein 60 expression in Candida albicans SC5314 at 200 uM after 24 hrs by MALDI-TOF MS; format: functional, organism-based; method in brief: as §2
Candida albicans [13] = test: Upregulation of POR1 expression in Candida albicans SC5314 at 200 uM after 24 hrs by MALDI-TOF MS; format: functional, organism-based; method in brief: as §1
Candida albicans [14] = test: Downregulation of NADH:quinone oxidoreductase expression in Candida albicans SC5314 at 200 uM after 24 hrs by MALDI-TOF MS; format: functional, organism-based; method in brief: as §2
Candida albicans [15] = test: Increase in MCA1 expression in Candida albicans SC5314 at 40 uM after 4 hrs by quantitative PCR analysis; format: functional
Method in brief: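 Log-phase SC5314 cells were used, pregrown overnight at 30°C and 120 rpm in yeast nitrogen base (pH 7.0) with 50 mM glucose, washed in PBS and set to OD600 0.1. Farnesol (methanol stock) was given for 4 h, with methanol-matched untreated controls. SYBR green qPCR ran 35 cycles with 58°C annealing and a melt-curve check. MCA1 was calculated by 2^−ΔΔCT against ACT1 and RPP2B.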

Candida albicans [16] = test: Downregulation of Dihydroxy acid dehydratase expression in Candida albicans SC5314 at 200 uM after 24 hrs by MALDI-TOF MS; format: functional, organism-based; method in brief: as §2
Candida albicans [17] = test: Upregulation of Aryl-alcohol dehydrogenase expression in Candida albicans SC5314 at 40 uM after 24 hrs by MALDI-TOF MS; format: functional, organism-based; method in brief: as §2
Candida albicans [18] = test: Upregulation of Putative mitochondrial aconitate hydratase expression in Candida albicans SC5314 at 40 uM after 24 hrs by MALDI-TOF MS; format: functional, organism-based; method in brief: as §1
Candida albicans [19] = test: Induction of apoptosis in Candida albicans SC5314 assessed as activation of caspase activity at 200 uM after 3 hrs by Fluorescence analysis; format: functional; method in brief: as §3
Candida albicans [20] = test: Increase in MCA1 expression in Candida albicans SC5314 at 10 mM after 4 hrs by quantitative PCR analysis
Candida albicans [21] = test: Downregulation of Pyruvate kinase expression in Candida albicans SC5314 at 200 uM after 24 hrs by MALDI-TOF MS; format: functional, organism-based; method in brief: as §2
Candida albicans [22] = test: Upregulation of Alcohol dehydrogenase expression in Candida albicans SC5314 at 40 uM after 24 hrs by MALDI-TOF MS; format: functional, organism-based; method in brief: as §2
Candida albicans [23] = test: Upregulation of Heat shock protein 90 homologue expression in Candida albicans SC5314 at 40 uM after 24 hrs by MALDI-TOF MS; format: functional, organism-based; method in brief: as §2
Candida albicans [24] = test: Induction of apoptosis in Candida albicans SC5314 assessed as cell death level at 100 uM after 3 hrs by Fluorescence analysis; format: functional
Method in brief: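 Washed, OD600 0.1 SC5314 cells (overnight culture at 30°C in YNB pH 7.0 with 50 mM glucose) exposed 3 h to farnesol, with methanol vehicle and H2O2 controls. Stained 30 min in the dark with a mix of dichlorodihydrofluorescein diacetate, propidium iodide and calcofluor white, then PBS-washed. Confocal imaging; red propidium iodide-stained cells scored as a percentage of all cells.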

Candida albicans [25] = test: Down regulation of in MCA1 expression in Candida albicans SC5314 at 40 uM after 4 hrs by quantitative PCR analysis; format: functional, organism-based
Method in brief: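 Log-phase SC5314 exposed 4 h to farnesol (methanol vehicle control). cDNA diluted 1:20 and run in SYBR green real-time PCR: 15 min 95°C, then 35 cycles of 95°C 1 min, 58°C 30 s, 72°C 30 s, with a melt curve check. MCA1 level was calculated by 2^−ΔΔCT against ACT1 and RPP2B reference genes.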

Candida albicans [26] = test: Induction of ROS accumulation in mitochondria of Candida albicans SC5314 at 100 uM after 3 hrs by Fluorescence analysis; format: functional
Method in brief: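 Cells were exposed 3 h to 40, 100 or 200 μM farnesol, with methanol control and H2O2 positive control. Washed cells were stained 30 min in the dark with a mix of dichlorodihydrofluorescein diacetate, propidium iodide and calcofluor white, then washed and viewed by confocal microscopy. % green (ROS) cells of all cells was scored, with red (necrotic) cells scored separately.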

CC(C)=CCC/C(C)=C/CC/C(C)=C/CO [FARNESOL]
Activity (Candida albicans [1]): Active | Activity (Candida albicans [2]): Active | Activity (Candida albicans [3]): Active | Activity (Candida albicans [4]): Active | Activity (Candida albicans [5]): Active | Activity (Candida albicans [6]): Active | Activity (Candida albicans [7]): 5% | Activity (Candida albicans [8]): 95% | Activity (Candida albicans [9]): Active | Activity (Candida albicans [10]): Active | Activity (Candida albicans [11]): Active | Activity (Candida albicans [12]): Active | Activity (Candida albicans [13]): Active | Activity (Candida albicans [14]): Active | fold change (FC) (Candida albicans [15]): 3 | Activity (Candida albicans [16]): Active | Activity (Candida albicans [17]): Active | Activity (Candida albicans [18]): Active | Activity (Candida albicans [19]): 84% | Activity (Candida albicans [20]): Active | Activity (Candida albicans [21]): Active | Activity (Candida albicans [22]): Active | Activity (Candida albicans [23]): Active | Activity (Candida albicans [24]): 20% | Activity (Candida albicans [25]): inactive | Activity (Candida albicans [26]): 80%
